According to ChEMBL document CHEMBL1649212, “AI-2/LuxS is involved in increased biofilm formation by Streptococcus intermedius in the presence of antibiotics” (2009):
Activity calls are given as the source filed them. The calls are words filed in the database; no cut-off is given here.

What was measured:
[1] = tested on: Streptococcus intermedius; assay: Antimicrobial activity against Streptococcus intermedius NCTC 11324 assessed as biofilm formation at 0.05 to 0.10 ug/ml; format: functional, organism-based
Procedure, shortened: (§1)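 Wild-type NCTC 11324 was grown overnight in TSB and inoculated into TSB with ampicillin (0.02 to 0.10 μg/ml), ciprofloxacin (0.10 to 0.28 μg/ml) or tetracycline (0.05 to 0.30 μg/ml), added at time zero. Wells held plastic coverslips and were incubated 12 h at 37°C in 5% CO2 aerobic air. Biofilm was measured as described previously. Experiments were done three times in three parallels.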

[2] = tested on: Streptococcus intermedius; assay: Antimicrobial activity against Streptococcus intermedius NCTC 11324 biofilm assessed as biofilm bacterial count at 0.10 ug/ml (Rvb =402.9 +/- 26.88 10^5 CFU/ml); format: functional
[3] = tested on: Streptococcus intermedius; assay: Antimicrobial activity against Streptococcus intermedius NCTC 11324 biofilm assessed as biofilm bacterial count at 0.05 ug/ml (Rvb =402.9 +/- 26.88 10^5 CFU/ml); format: functional
[4] = tested on: Streptococcus intermedius; assay: Antimicrobial activity against Streptococcus intermedius NCTC 11324 biofilm assessed as biofilm bacterial count at 0.07 ug/ml (Rvb =402.9 +/- 26.88 10^5 CFU/ml); format: functional
[5] = tested on: Streptococcus intermedius; assay: Antimicrobial activity against Streptococcus intermedius SI006 biofilm harboring luxS mutant gene assessed as biofilm bacterial count at 0.10 ug/ml (Rvb =310.8 +/- 17.10 10^5 CFU/ml); format: functional
[6] = tested on: Streptococcus intermedius; assay: Antimicrobial activity against Streptococcus intermedius SI006 biofilm harboring luxS mutant gene assessed as biofilm bacterial count at 0.05 ug/ml (Rvb =310.8 +/- 17.10 10^5 CFU/ml); format: functional
[7] = tested on: Streptococcus intermedius; assay: Antimicrobial activity against Streptococcus intermedius SI006 biofilm harboring luxS mutant gene assessed as biofilm bacterial count at 0.07 ug/ml (Rvb =310.8 +/- 17.10 10^5 CFU/ml); format: functional
[8] = tested on: Streptococcus intermedius; assay: Antimicrobial activity against Streptococcus intermedius SI006 biofilm harboring luxS mutant gene assessed as biofilm bacterial count at 0.10 ug/ml in presence of 0.8 nM autoinducer 4,5-dihydroxy-2,3-pentanedione (Rvb =413.7 +/- 24.47 10^5 CFU/ml); format: functional
[9] = tested on: Streptococcus intermedius; assay: Antimicrobial activity against Streptococcus intermedius SI006 biofilm harboring luxS mutant gene assessed as biofilm bacterial count at 0.05 ug/ml in presence of 0.8 nM autoinducer 4,5-dihydroxy-2,3-pentanedione (Rvb =413.7 +/- 24.47 10^5 CFU/ml); format: functional
[10] = tested on: Streptococcus intermedius; assay: Antimicrobial activity against Streptococcus intermedius SI006 biofilm harboring luxS mutant gene assessed as biofilm bacterial count at 0.07 ug/ml in presence of 0.8 nM autoinducer 4,5-dihydroxy-2,3-pentanedione (Rvb =413.7 +/- 24.47 10^5 CFU/ml); format: functional
[11] = tested on: Streptococcus intermedius; assay: Antimicrobial activity against Streptococcus intermedius SI006 planktonic cells harboring luxS mutant gene assessed as bacterial count at 0.15 ug/ml in presence of 0.8 nM autoinducer 4,5-dihydroxy-2,3-pentanedione (Rvb =790.8 +/- 90.09 10^8 CFU/ml); format: functional
[12] = tested on: Streptococcus intermedius; assay: Antimicrobial activity against Streptococcus intermedius NCTC 11324 assessed as growth inhibition at 0.7 ug/ml; format: functional
Procedure, shortened: (§2)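 Broth microdilution MIC in ultra-low-binding 96-well plates, inoculum ≈4 × 10^5. Growth was read at 595 nm, and the MIC was taken as the lowest antibiotic concentration inhibiting growth.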

[13] = tested on: Streptococcus intermedius; assay: Antimicrobial activity against Streptococcus intermedius NCTC 11324 planktonic cells assessed as bacterial count at 0.08 ug/ml (Rvb =791.7 +/- 44.10 10^8 CFU/ml); format: functional
Procedure, shortened: (§3)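 Planktonic wild-type cells were inoculated at ≈4 × 10^5 CFU/ml in TSB in ultra-low-binding plates. Media were without or with ampicillin (0.02 to 0.14 μg/ml), ciprofloxacin (0.10 to 0.35 μg/ml) or tetracycline (0.03 to 0.20 μg/ml). After 12 h at 37°C in 5% CO2 aerobic air, CFU were counted, run in parallel with the BacTiter-Glo ATP assay. Experiments were done three times in two parallels.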

[14] = tested on: Streptococcus intermedius; assay: Antimicrobial activity against Streptococcus intermedius NCTC 11324 planktonic cells assessed as bacterial count at 0.10 ug/ml (Rvb =791.7 +/- 44.10 10^8 CFU/ml); format: functional; procedure, shortened: as §3
[15] = tested on: Streptococcus intermedius; assay: Antimicrobial activity against Streptococcus intermedius NCTC 11324 planktonic cells assessed as bacterial count at 0.12 ug/ml (Rvb =791.7 +/- 44.10 10^8 CFU/ml); format: functional; procedure, shortened: as §3
[16] = tested on: Streptococcus intermedius; assay: Antimicrobial activity against Streptococcus intermedius SI006 planktonic cells harboring luxS mutant gene assessed as bacterial count at 0.08 ug/ml (Rvb =757.5 +/- 80.14 10^8 CFU/ml); format: functional
[17] = tested on: Streptococcus intermedius; assay: Antimicrobial activity against Streptococcus intermedius SI006 planktonic cells harboring luxS mutant gene assessed as bacterial count at 0.10 ug/ml (Rvb =757.5 +/- 80.14 10^8 CFU/ml); format: functional
[18] = tested on: Streptococcus intermedius; assay: Antimicrobial activity against Streptococcus intermedius SI006 planktonic cells harboring luxS mutant gene assessed as bacterial count at 0.12 ug/ml (Rvb =757.5 +/- 80.14 10^8 CFU/ml); format: functional
[19] = tested on: Streptococcus intermedius; assay: Antimicrobial activity against Streptococcus intermedius SI006 planktonic cells harboring luxS mutant gene assessed as bacterial count at 0.08 ug/ml in presence of 0.8 nM autoinducer 4,5-dihydroxy-2,3-pentanedione (Rvb =790.8 +/- 90.09 10^8 CFU/ml); format: functional
[20] = tested on: Streptococcus intermedius; assay: Antimicrobial activity against Streptococcus intermedius SI006 planktonic cells harboring luxS mutant gene assessed as bacterial count at 0.10 ug/ml in presence of 0.8 nM autoinducer 4,5-dihydroxy-2,3-pentanedione (Rvb =790.8 +/- 90.09 10^8 CFU/ml); format: functional
[21] = tested on: Streptococcus intermedius; assay: Antimicrobial activity against Streptococcus intermedius SI006 planktonic cells harboring luxS mutant gene assessed as bacterial count at 0.12 ug/ml in presence of 0.8 nM autoinducer 4,5-dihydroxy-2,3-pentanedione (Rvb =790.8 +/- 90.09 10^8 CFU/ml); format: functional
[22] = tested on: Streptococcus intermedius; assay: Antimicrobial activity against Streptococcus intermedius NCTC 11324 planktonic cells assessed as bacterial count at 0.15 ug/ml (Rvb =791.7 +/- 44.10 10^8 CFU/ml); format: functional; procedure, shortened: as §3
[23] = tested on: Streptococcus intermedius; assay: Antimicrobial activity against Streptococcus intermedius SI006 planktonic cells harboring luxS mutant gene assessed as bacterial count at 0.15 ug/ml (Rvb =757.5 +/- 80.14 10^8 CFU/ml); format: functional
[24] = tested on: Streptococcus intermedius; assay: Antimicrobial activity against Streptococcus intermedius NCTC 11324 assessed as biofilm formation at 0.10 to 0.25 ug/ml; format: functional, organism-based; procedure, shortened: as §1
[25] = tested on: Streptococcus intermedius; assay: Antimicrobial activity against Streptococcus intermedius NCTC 11324 biofilm assessed as biofilm bacterial count at 0.15 ug/ml (Rvb =402.9 +/- 26.88 10^5 CFU/ml); format: functional
[26] = tested on: Streptococcus intermedius; assay: Antimicrobial activity against Streptococcus intermedius NCTC 11324 biofilm assessed as biofilm bacterial count at 0.20 ug/ml (Rvb =402.9 +/- 26.88 10^5 CFU/ml); format: functional
[27] = tested on: Streptococcus intermedius; assay: Antimicrobial activity against Streptococcus intermedius SI006 biofilm harboring luxS mutant gene assessed as biofilm bacterial count at 0.15 ug/ml (Rvb =310.8 +/- 17.10 10^5 CFU/ml); format: functional
[28] = tested on: Streptococcus intermedius; assay: Antimicrobial activity against Streptococcus intermedius SI006 biofilm harboring luxS mutant gene assessed as biofilm bacterial count at 0.20 ug/ml (Rvb =310.8 +/- 17.10 10^5 CFU/ml); format: functional
[29] = tested on: Streptococcus intermedius; assay: Antimicrobial activity against Streptococcus intermedius SI006 biofilm harboring luxS mutant gene assessed as biofilm bacterial count at 0.20 ug/ml in presence of 0.8 nM autoinducer 4,5-dihydroxy-2,3-pentanedione (Rvb =413.7 +/- 24.47 10^5 CFU/ml); format: functional
[30] = tested on: Streptococcus intermedius; assay: Antimicrobial activity against Streptococcus intermedius SI006 planktonic cells harboring luxS mutant gene assessed as bacterial count at 0.35 ug/ml in presence of 0.8 nM autoinducer 4,5-dihydroxy-2,3-pentanedione (Rvb =768.6 +/- 46.24 10^8 CFU/ml); format: functional
[31] = tested on: Streptococcus intermedius; assay: Antimicrobial activity against Streptococcus intermedius NCTC 11324 assessed as growth inhibition at 0.5 ug/ml; format: functional; procedure, shortened: as §2
[32] = tested on: Streptococcus intermedius; assay: Antimicrobial activity against Streptococcus intermedius NCTC 11324 planktonic cells assessed as bacterial count at 0.20 ug/ml (Rvb =756.9 +/- 62.98 10^8 CFU/ml); format: functional; procedure, shortened: as §3
[33] = tested on: Streptococcus intermedius; assay: Antimicrobial activity against Streptococcus intermedius NCTC 11324 planktonic cells assessed as bacterial count at 0.25 ug/ml (Rvb =756.9 +/- 62.98 10^8 CFU/ml); format: functional; procedure, shortened: as §3
[34] = tested on: Streptococcus intermedius; assay: Antimicrobial activity against Streptococcus intermedius NCTC 11324 planktonic cells assessed as bacterial count at 0.30 ug/ml (Rvb =756.9 +/- 62.98 10^8 CFU/ml); format: functional; procedure, shortened: as §3
[35] = tested on: Streptococcus intermedius; assay: Antimicrobial activity against Streptococcus intermedius NCTC 11324 planktonic cells assessed as bacterial count at 0.35 ug/ml (Rvb =756.9 +/- 62.98 10^8 CFU/ml); format: functional
[36] = tested on: Streptococcus intermedius; assay: Antimicrobial activity against Streptococcus intermedius SI006 planktonic cells harboring luxS mutant gene assessed as bacterial count at 0.25 ug/ml (Rvb =708.1 +/- 47.64 10^8 CFU/ml); format: functional
[37] = tested on: Streptococcus intermedius; assay: Antimicrobial activity against Streptococcus intermedius SI006 planktonic cells harboring luxS mutant gene assessed as bacterial count at 0.30 ug/ml (Rvb =708.1 +/- 47.64 10^8 CFU/ml); format: functional
[38] = tested on: Streptococcus intermedius; assay: Antimicrobial activity against Streptococcus intermedius SI006 planktonic cells harboring luxS mutant gene assessed as bacterial count at 0.35 ug/ml (Rvb =708.1 +/- 47.64 10^8 CFU/ml); format: functional
[39] = tested on: Streptococcus intermedius; assay: Antimicrobial activity against Streptococcus intermedius SI006 planktonic cells harboring luxS mutant gene assessed as bacterial count at 0.20 ug/ml in presence of 0.8 nM autoinducer 4,5-dihydroxy-2,3-pentanedione (Rvb =768.6 +/- 46.24 10^8 CFU/ml); format: functional
[40] = tested on: Streptococcus intermedius; assay: Antimicrobial activity against Streptococcus intermedius SI006 planktonic cells harboring luxS mutant gene assessed as bacterial count at 0.25 ug/ml in presence of 0.8 nM autoinducer 4,5-dihydroxy-2,3-pentanedione (Rvb =768.6 +/- 46.24 10^8 CFU/ml); format: functional
[41] = tested on: Streptococcus intermedius; assay: Antimicrobial activity against Streptococcus intermedius SI006 planktonic cells harboring luxS mutant gene assessed as bacterial count at 0.30 ug/ml in presence of 0.8 nM autoinducer 4,5-dihydroxy-2,3-pentanedione (Rvb =768.6 +/- 46.24 10^8 CFU/ml); format: functional

CN(C)[C@@H]1C(O)=C(C(N)=O)C(=O)[C@@]2(O)C(O)=C3C(=O)c4c(O)cccc4[C@@](C)(O)[C@H]3C[C@@H]12 [TETRACYCLINE]
Activity [1]: inactive | CFU [2]: 610.5 ×10⁵ /ml | CFU [3]: 779.2 ×10⁵ /ml | CFU [4]: 637.1 ×10⁵ /ml | CFU [5]: 108.8 ×10⁵ /ml | CFU [6]: 333 ×10⁵ /ml | CFU [7]: 253.1 ×10⁵ /ml | CFU [8]: 486.2 ×10⁵ /ml | CFU [9]: 333 ×10⁵ /ml | CFU [10]: 253.1 ×10⁵ /ml | CFU [11]: 10.1 ×10⁸ /ml | Activity [12]: 0.7 µg/mL | CFU [13]: 61.9 ×10⁸ /ml | CFU [14]: 44.5 ×10⁸ /ml | CFU [15]: 32 ×10⁸ /ml | CFU [16]: 11.2 ×10⁸ /ml | CFU [17]: 5.7 ×10⁸ /ml | CFU [18]: 3 ×10⁸ /ml | CFU [19]: 38.4 ×10⁸ /ml | CFU [20]: 25.2 ×10⁸ /ml | CFU [21]: 16.3 ×10⁸ /ml | CFU [22]: 24.2 ×10⁸ /ml | CFU [23]: 2 ×10⁸ /ml

O=C(O)c1cn(C2CC2)c2cc(N3CCNCC3)c(F)cc2c1=O [CIPROFLOXACIN]
Activity [24]: inactive | CFU [2]: 768.1 ×10⁵ /ml | CFU [25]: 663.8 ×10⁵ /ml | CFU [26]: 577.2 ×10⁵ /ml | CFU [5]: 324.1 ×10⁵ /ml | CFU [27]: 333 ×10⁵ /ml | CFU [28]: 131 ×10⁵ /ml | CFU [8]: 814.7 ×10⁵ /ml | CFU [29]: 519.5 ×10⁵ /ml | CFU [30]: 2.3 ×10⁸ /ml | Activity [31]: 0.5 µg/mL | CFU [32]: 5.87 ×10⁸ /ml | CFU [33]: 5.14 ×10⁸ /ml | CFU [34]: 3.12 ×10⁸ /ml | CFU [35]: 2.6 ×10⁸ /ml | CFU [36]: 1.16 ×10⁸ /ml | CFU [37]: 0.74 ×10⁸ /ml | CFU [38]: 0.4 ×10⁸ /ml | CFU [39]: 5.3 ×10⁸ /ml | CFU [40]: 4.72 ×10⁸ /ml | CFU [41]: 3.1 ×10⁸ /ml
